Experimental data reported in ChEMBL document CHEMBL1135065, “2-(anilinomethyl)imidazolines as alpha1A adrenergic receptor agonists: 2'-heteroaryl and 2'-oxime ether series” (Bioorg Med Chem Lett, 2002).

Key:
[1] = biological target: T1, Alpha-1B adrenergic receptor (Homo sapiens, UniProt P35368); assay: In vitro binding affinity against human Alpha-1B adrenergic receptor expressed in rat-1 fibroblasts
T1 sequence (P35368 whole entry): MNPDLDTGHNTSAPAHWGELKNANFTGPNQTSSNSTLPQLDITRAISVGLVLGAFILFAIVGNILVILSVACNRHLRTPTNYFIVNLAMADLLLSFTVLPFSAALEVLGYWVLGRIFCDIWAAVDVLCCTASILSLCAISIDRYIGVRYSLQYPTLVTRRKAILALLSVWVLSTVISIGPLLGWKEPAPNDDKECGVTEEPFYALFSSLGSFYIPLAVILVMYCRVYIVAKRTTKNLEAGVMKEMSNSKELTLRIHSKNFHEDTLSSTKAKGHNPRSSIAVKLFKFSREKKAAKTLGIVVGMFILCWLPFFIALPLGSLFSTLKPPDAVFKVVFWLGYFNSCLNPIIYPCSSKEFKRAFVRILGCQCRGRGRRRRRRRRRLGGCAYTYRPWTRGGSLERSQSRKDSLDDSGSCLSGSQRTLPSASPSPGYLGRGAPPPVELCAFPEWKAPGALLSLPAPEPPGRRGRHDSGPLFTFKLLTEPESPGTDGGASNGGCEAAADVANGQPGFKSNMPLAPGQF
Procedure, shortened: (§1)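 Radioligand binding on membranes from Rat-1 fibroblasts expressing human α1A, α1B or α1D adrenoceptor. Affinity reported as pIC50, mean of at least two experiments.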

[2] = biological target: T2, Alpha-1D adrenergic receptor (Homo sapiens, UniProt P25100); assay: In vitro activation of human alpha-1D receptor expressed in rat-1 fibroblasts via calcium using mobilization through the Gq coupled PLC pathway as functional assay
T2 sequence (P25100 whole entry): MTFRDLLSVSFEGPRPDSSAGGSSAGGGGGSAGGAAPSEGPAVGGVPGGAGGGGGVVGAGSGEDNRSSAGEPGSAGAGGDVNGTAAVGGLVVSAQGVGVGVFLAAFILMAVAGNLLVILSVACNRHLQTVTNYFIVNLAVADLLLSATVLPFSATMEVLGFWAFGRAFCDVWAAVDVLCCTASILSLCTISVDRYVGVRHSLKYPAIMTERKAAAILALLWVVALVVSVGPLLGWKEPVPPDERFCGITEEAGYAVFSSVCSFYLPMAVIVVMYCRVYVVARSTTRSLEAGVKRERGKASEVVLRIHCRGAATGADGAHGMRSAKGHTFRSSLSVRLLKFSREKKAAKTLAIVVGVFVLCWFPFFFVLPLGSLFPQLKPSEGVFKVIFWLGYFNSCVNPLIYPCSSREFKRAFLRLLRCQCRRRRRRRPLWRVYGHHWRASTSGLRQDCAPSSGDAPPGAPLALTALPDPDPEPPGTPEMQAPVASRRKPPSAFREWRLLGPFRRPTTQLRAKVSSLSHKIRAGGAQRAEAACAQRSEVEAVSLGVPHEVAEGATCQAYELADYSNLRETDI
Procedure, shortened: (§2)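 Calcium mobilization via Gq/PLC was read by FLIPR with Calcium Green fluorescent dye. Eleven-point concentration–response curves, top concentration typically 5 µM, expressed as percent of the 40 µM phenylephrine response. Values are pEC50 and % maximal response, mean of at least two experiments.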

[3] = biological target: T1, Alpha-1B adrenergic receptor; assay: In vitro activation of human Alpha-1B receptor expressed in rat-1 fibroblasts via calcium mobilization through the Gq coupled PLC pathway as functional assay
[4] = biological target: T3, Alpha-1A adrenergic receptor (Homo sapiens, UniProt P35348); assay: In vitro binding affinity against human Alpha-1A adrenergic receptor expressed in rat-1 fibroblasts cells; type: cell-based, Fibroblast; procedure, shortened: as §1
T3 sequence (P35348 whole entry): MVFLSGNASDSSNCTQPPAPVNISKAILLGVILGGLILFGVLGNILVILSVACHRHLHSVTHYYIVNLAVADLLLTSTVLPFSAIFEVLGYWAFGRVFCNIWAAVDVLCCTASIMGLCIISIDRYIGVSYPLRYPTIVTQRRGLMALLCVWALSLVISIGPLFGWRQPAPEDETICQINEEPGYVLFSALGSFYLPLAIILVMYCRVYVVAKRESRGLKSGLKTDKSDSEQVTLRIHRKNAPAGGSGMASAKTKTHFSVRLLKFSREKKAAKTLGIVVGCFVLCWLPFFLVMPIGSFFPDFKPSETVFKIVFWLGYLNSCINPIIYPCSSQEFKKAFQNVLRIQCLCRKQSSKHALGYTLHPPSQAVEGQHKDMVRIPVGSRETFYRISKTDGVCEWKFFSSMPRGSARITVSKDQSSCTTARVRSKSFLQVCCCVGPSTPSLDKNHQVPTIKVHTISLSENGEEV

[5] = biological target: T2, Alpha-1D adrenergic receptor; assay: In vitro binding affinity against human Alpha-1D adrenergic receptor expressed in rat-1 fibroblasts; procedure, shortened: as §1
[6] = biological target: T3, Alpha-1A adrenergic receptor; assay: In vitro activation of human alpha-1A receptor expressed in rat-1 fibroblasts via calcium mobilization through the Gq coupled PLC pathway as functional assay; procedure, shortened: as §2
[7] = biological target: T4, Alpha-1A adrenergic receptor (Homo sapiens) (UniProt P35348); assay: In vitro human alpha-1A receptor activation determined via calcium mobilization through the Gq coupled PLC pathway in rat-1 fibroblasts as percent maximum of phenylephrine response; type: functional
T4 sequence (whole entry): T3 sequence (P35348 whole entry)
Procedure, shortened: as §2, with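 “Human α1A (clone #137–12) or α1D (clone #16–7) adrenoceptor stably expressed in Rat-1 fibroblasts. Calcium mobilization” for “Calcium mobilization”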

| SMILES | IC50 [1] [µM] | EC50 [2] [µM] | EC50 [3] [µM] | IC50 [4] [µM] | IC50 [5] [µM] | EC50 [6] [µM] | Max [7] [%] |
| --- | --- | --- | --- | --- | --- | --- | --- |
| c1ccc(-c2ccno2)c(NCC2=NCCN2)c1 | 0.132 | 0.00288 | 0.00372 | 0.0355 | 0.038 | 0.000794 |  |
| Cc1nc(-c2ccccc2NCC2=NCCN2)co1 |  | > 5.01 | > 5.01 |  |  | 0.324 |  |
| c1coc(-c2ccccc2NCC2=NCCN2)c1 |  | 0.0162 | 0.00631 |  |  | 0.000468 |  |
| c1ccc(-c2cnccn2)c(NCC2=NCCN2)c1 |  | 0.182 | 0.339 |  |  | 0.00457 |  |
| CCO/N=C(\C)c1ccccc1NCC1=NCCN1 |  | > 5.01 | > 5.01 |  |  | 0.0525 | 102 |
| Cc1nc(-c2ccccc2NCC2=NCCN2)no1 |  | > 5.01 | 0.676 |  |  | 0.724 |  |
| c1ccc(-c2ncco2)c(NCC2=NCCN2)c1 | 0.447 | 0.00501 | 0.00162 | 0.0457 | 0.0407 | 0.000661 |  |
| CC/C(=N/OC)c1ccccc1NCC1=NCCN1 |  | > 5.01 | > 5.01 |  |  | 0.0871 | 141 |
| Cc1ncc(-c2ccccc2NCC2=NCCN2)o1 |  | > 5.01 | > 5.01 |  |  | 0.11 |  |
| c1ccc(-c2ccccc2NCC2=NCCN2)nc1 | 0.589 | 0.0417 | 0.0302 | 0.0813 | 0.117 | 0.00676 |  |
| FC(F)(F)c1cccnc1-c1ccccc1NCC1=NCCN1 |  | > 100 | > 100 |  |  | 0.676 |  |
| c1csc(-c2ccccc2NCC2=NCCN2)c1 |  | 0.0182 | 0.00575 |  |  | 0.00224 |  |
| Nc1nccc(-c2ccccc2NCC2=NCCN2)n1 |  | 0.0288 | > 5.01 |  |  | 0.0427 |  |
| Cc1ncoc1-c1ccccc1NCC1=NCCN1 | 0.324 | > 100 | > 100 | 0.191 | 0.347 | 0.0151 |  |
| Cc1noc(-c2ccccc2NCC2=NCCN2)n1 |  | > 5.01 | > 5.01 |  |  | 0.661 |  |
| Cc1cccnc1-c1ccccc1NCC1=NCCN1 |  | > 100 | > 100 |  |  | 0.0245 |  |
| CC/C(=N\OC)c1ccccc1NCC1=NCCN1 |  | > 100 | > 100 |  |  | 0.00331 | 112 |
| Cc1ccsc1-c1ccccc1NCC1=NCCN1 |  | 0.049 | 0.112 |  |  | 0.000851 |  |
| c1cnc(-c2ccccc2NCC2=NCCN2)nc1 | 2.19 | 0.0813 | 0.0776 | 0.191 | 0.417 | 0.01 |  |
| Cc1nc(-c2ccccc2NCC2=NCCN2)cs1 |  | > 5.01 | 0.0692 |  |  | 0.00447 |  |
| c1ccc(-c2cnoc2)c(NCC2=NCCN2)c1 |  | > 100 | > 100 |  |  | 0.0457 |  |
| Cc1cc(-c2ccccc2NCC2=NCCN2)on1 |  | > 100 | 0.0955 |  |  | 0.0389 |  |
| CO/N=C/c1ccccc1NCC1=NCCN1 | 0.162 | > 5.01 | > 5.01 | 0.282 | 0.0427 | 0.0513 | 94 |
| Cc1ccc(-c2ccccc2NCC2=NCCN2)o1 |  | > 2 | 0.0468 |  |  | 0.00269 |  |
| Cc1ccc(-c2ccccc2NCC2=NCCN2)s1 |  | > 100 | > 100 |  |  | 0.0363 |  |
| c1ccc(-c2cnco2)c(NCC2=NCCN2)c1 | 0.229 | > 5.01 | > 5.01 | 0.457 | 0.295 | 0.0174 |  |
| CO/N=C(\C)c1ccccc1NCC1=NCCN1 |  | > 5.01 | > 5.01 |  |  | 0.0209 | 92 |
